As usually defined, the GI50 is the concentration giving 50% growth inhibition. Lower therefore signals more potent growth inhibition. Broadly, the TGI is the concentration giving total growth inhibition. Low readings indicate greater sensitivity of the cells, high ones lower sensitivity of the cells. What is called LC50 is the concentration that kills 50% of the test population. A higher LC50 goes with a less lethal substance.

Common to all, as to type: functional
The test system of one experiment is HT-29. Briefly: Cytotoxicity against human HT-29 cells after 72 hrs by SRB assay. The following applies: HT-29, 72 h. In outline:
(§1)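 Cells kept in RPMI with 10% fetal calf serum, 2 mM L-glutamine, 100 U/mL penicillin/streptomycin, 37 °C, 5% CO2. Triplicate cultures exposed 72 h to 10 concentrations, 10 to 0.0026 µg/mL. Fixed in 1% glutaraldehyde 15 min, stained with 0.4% SRB 30 min at room temperature, extracted in 10 mM trizma base, absorbance read at 490 nm. GI50 from NCI algorithm, corrected for starting cell count. Doxorubicin positive control, DMSO vehicle.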
In general terms: The SRB assay estimates cell density from bound dye.

A further experiment has as its system MDA-MB-231. The experiment in a line: Cytotoxicity against human MDA-MB-231 cells after 72 hrs by SRB assay. The following applies: MDA-MB-231, 72 h; for CC50: read-out: LC50 (the source's name). The method, boiled down: as §1
The test system of another experiment is A549. Briefly: Cytotoxicity against human A549 cells after 72 hrs by SRB assay. The following applies: A549, 72 h. In outline:
as §1

As to `O=C(O)C[C@@H]1CC[C@@H]([C@@H]2CC[C@@H](CCCCCCC3\C=C/C=C\C=C/C3)O2)OO1` (stereo not given in full) [STOLONOXIDE E], in the experiment on HT-29, it took 3.96 µM to inhibit growth by half (GI50), the LC50 (concentration killing 50% of starting cells) was 6.67 µM and the TGI came out at 5.19 µM. In addition, in the experiment with MDA-MB-231, halving of growth (GI50) required 4.94 µM, net growth stopped (TGI) at 5.44 µM and the CC50 was found to be 6.18 µM. In the experiment on A549, this compound had a 50% growth inhibitory concentration (GI50) of 7.91 µM, an LC50 of 8.65 µM and a TGI of 8.16 µM.

In the experiment with HT-29, `O=C(O)C[C@@H]1CC[C@@H]([C@H]2CC[C@H](CCCCCCC3\C=C/C=C\C=C/C3)O2)OO1` (stereo not given in full) [STOLONOXIDE F] returned a GI50 of 2.72 µM, an LC50 (concentration killing 50% of starting cells) of 3.71 µM and a concentration for total growth inhibition (TGI) of 3.21 µM. In addition, in the experiment with MDA-MB-231, it took 4.7 µM to inhibit growth by half (GI50), total growth inhibition (TGI) required 5.44 µM and the CC50 is 6.18 µM. In the experiment on A549, this compound yielded a concentration for 50% growth inhibition (GI50) of 5.44 µM, an LC50 of 6.67 µM and a TGI of 5.93 µM.

Take `COc1cccc2c1C(=O)c1c(O)c3c(c(O)c1C2=O)C[C@@](O)(C(=O)CO)C[C@@H]3O[C@H]1C[C@H](N)[C@H](O)[C@H](C)O1` [DOXORUBICIN]: in the experiment on HT-29, the concentration for 50% growth inhibition (GI50) amounted to 0.066 µM and the total growth inhibition concentration (TGI) was found to be 0.4 µM. Also, in the experiment on MDA-MB-231, the GI50 was determined as 0.038 µM, total growth inhibition (TGI) required 0.31 µM and the CC50 came to 2.41 µM. In the experiment with A549, the 50% growth inhibitory concentration (GI50) was determined as 0.062 µM and the TGI stood at 0.26 µM.

The values above are taken from ChEMBL document CHEMBL1154838, “Stolonoxides E and F, cytotoxic metabolites from the marine ascidian Stolonica socialis” (2010).
